Substrate in data set [1]: CC1=C(CCC(=O)NCCCN2CCN(C)CC2)C(=O)c2c(O)cccc2C1=O
In words: The Michaelis-Menten constant for NADH oxidation by pig heart LipDH (lipoamide dehydrogenase).

Substrate in data set [2]: CC1=C(CCC(=O)O)C(=O)c2c(O)cccc2C1=O
Described as above.

Substrate in data set [3]: CC1=C(CCCNC(=O)OC(C)(C)C)C(=O)c2ccccc2C1=O
The description is as above.

Substrate in data set [4]: CC1=C(CCCNC(=O)OC(C)(C)C)C(=O)c2c(O)cccc2C1=O
The description is as above.

Substrate in data set [5]: CC1=C(CCC(=O)O)C(=O)c2ccccc2C1=O
The description is as above.

Substrate in data set [6]: CC1=C(CCC(=O)NCCCN2CCN(C)CC2)C(=O)c2c(O)cccc2C1=O
In words: (§1) Vmax is the maximum velocity of the pig heart LipDH (lipoamide dehydrogenase) catalyzed NADH oxidation. The method, boiled down: (§2)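 Recombinant T. cruzi LipDH (E. coli, purified) or pig heart LipDH, 0.1–2.5 µg/mL. Buffer was 50 mM potassium phosphate, 1 mM EDTA, pH 7.0, with 100 µM NADH and naphthoquinone at 10 µM–1.2 mM; all assays carried equal DMSO. Run at 31 °C, started with enzyme, NADH decrease followed at 340 nm. Km and Vmax from Lineweaver–Burk plots. At least duplicate.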

Substrate in data set [7]: CC1=CC(=O)c2c(O)cccc2C1=O
The data set is described as §1. Summed up:
as §2

Substrate in data set [8]: CC1=C(CCC(=O)O)C(=O)c2c(O)cccc2C1=O
Described as §1. The method, boiled down: as §2

Substrate in data set [9]: CC1=C(CCCNC(=O)OC(C)(C)C)C(=O)c2ccccc2C1=O
Described as §1. Summed up: as §2

Substrate in data set [10]: CC1=C(CCCNC(=O)OC(C)(C)C)C(=O)c2c(O)cccc2C1=O
The data set is described as §1. The method, boiled down:
as §2

Substrate in data set [11]: CC1=C(CCC(=O)NCCCN2CCN(C)CC2)C(=O)c2ccccc2C1=O
The data set is described as §1. The method, boiled down: as §2

Substrate in data set [12]: CC1=CC(=O)c2ccccc2C1=O
The data set is described as §1. The method, boiled down:
as §2

Substrate in data set [13]: CC1=C(CCC(=O)O)C(=O)c2ccccc2C1=O
The description is as §1. The method, boiled down:
as §2

Substrate in data set [14]: CC1=CC(=O)c2c(O)cccc2C1=O
In words: (§3) The Michaelis-Menten constant for […] by pig heart LipDH (lipoamide dehydrogenase). The method, boiled down: as §2

Substrate in data set [15]: CC1=C(CCC(=O)NCCCN2CCN(C)CC2)C(=O)c2ccccc2C1=O
The description is as §3. The method, boiled down:
as §2

Substrate in data set [16]: CC1=CC(=O)c2ccccc2C1=O
The description is as §3. Summed up:
as §2

B1: Dihydrolipoyl dehydrogenase, mitochondrial (Sus scrofa), P09623 (protein)
chain: MQSWSRVYCTLAKRGHFNRIAHGLQGVSAVPLRTYADQPIDADVTVIGSGPGGYVAAIKAAQLGFKTVCIEKNETLGGTCLNVGCIPSKALLNNSHYYHMAHGKDFASRGIEMSEVRLNLEKMMEQKSNAVKALTGGIAHLFKQNKVVRVNGYGKITGKNQVTATKADGSTEVINTKNILIATGSEVTPFPGITIDEDTVVSSTGALSLKKVPEKMVVIGAGVIGVELGSVWQRLGADVTAVELLGHVGGIGIDMEVSKNFQRILQKQGFKFKLNTKVIGATKKSDGNIDVSIEAASGGKAEVITCDVLLVCIGRRPFTQNLGLEELGIELDPRGRIPVNTRFQTKIPNIYAIGDVVAGPMLAHKAEDEGIICVEGMAGGAVHIDYNCVPSVIYTHPEVAWVGKSEEQLKEEGIEYKVGKFPFAANSRAKTNADTDGMVKILGQKSTDRVLGAHIIGPGAGEMINEAALALEYGASCEDIARVCHAHPTLSEAFREANLAASFGKAINF
Turning to B1, the Km in data set [1] is 15 µM; in data set [2], 75 µM; in data set [3], 25 µM; in data set [4], 40 µM; in data set [5], 40 µM; in [14] it was 74 µM. The figures for the Michaelis-Menten constant (Km) in data set [15] and in [16] were 110 µM and 72 µM, respectively. The Vmax was found to be 1.09 µM/min/mg in data set [6]; 25.3 µM/min/mg in [7]; 2.2 µM/min/mg in data set [8]; 1.03 µM/min/mg in data set [9]; 1.66 µM/min/mg in [10]; 3.46 µM/min/mg in [11]. The maximal velocity (Vmax) in data set [12] was 11.5 µM/min/mg; in data set [13] it was 1.52 µM/min/mg.

A word on the Km: it is the concentration of substrate that gives half-maximal velocity. For orientation: Vmax means the top rate of the reaction or transport when substrate is in excess.

These data come from ChEMBL document CHEMBL1134791, “2- and 3-substituted 1,4-naphthoquinone derivatives as subversive substrates of trypanothione reductase and lipoamide dehydrogenase from Trypanosoma cruzi: synthesis and correlation between redox cycling activities and in vitro cytotoxicity” (J Med Chem, 2001).
